Shown are actives, neighbours in structure and some others; about 6.7% of the full set was active somewhere.
Beta apoptosis: beta cell apoptosis inhibition; protection from apoptosis, % (concentration not given with the values); INS-1E cytokine-induced death, ATP luminescence, 48 h; percent of positive-control rescue, neutral wells zero; actives 0.8% (n = 300,000); AID 435005;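 active = Every replicate reaches about 75%, or at least half do and their mean reaches it too, limit read from the data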;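 also: 0% = cytokine-treated negative control wells and 100% = positive control rescue; higher means more ATP so stronger rescue from cytokine killing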
PREPL inhibitor: human PREPL enzyme inhibition; Q4J6C6; recombinant PREPL, fluorescence polarization activity-based probe; actives 0.68% (n = 320,000); AID 2751; inhibition, % at 5.96 µM; in the data active = inhibition above about 43%;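 also: 0% = enzyme with DMSO and 100% = wells lacking enzyme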
CSC inhib: cancer stem cell inhibition; cancer stem cell-like cells viability, luminescence; AID 2717; actives 1.1% (n = 300,000); inhibition, % at 7.5 µM; in the data active = inhibition above about 75%; tested in HMLE shEcad cells
CHOP inhibitor: inhibitors of CHOP induction in ER stress response; CHO-K1 CHOP-promoter luciferase, tunicamycin-induced, 15-18 h; inhibition, % at 10 µM; actives 3.8% (n = 220,000); AID 2732;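 active = compounds that reduced the stress-induced luciferase reporter signal by more than about 70% of percent inhibition, limit read from the data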;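 also: 0% = tunicamycin plus vehicle and 100% = wells without tunicamycin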
T cruzi inh: blocks replication of Trypanosoma cruzi; inhibition, % (no concentration beside the values); T. cruzi beta-gal in NIH3T3, luminescence, 90 h; actives 1.4% (n = 300,000);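 active = mean inhibition across valid replicates above about 55%, limit read from the data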;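 also: signal also drops with host cell toxicity which is not excluded here; 0% = plate median of DMSO wells and 100% = zero luminescence signal; higher percent means less beta-gal luminescence so fewer parasites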
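compound dosing = single 50 nL compound addition per well in DMSO | material = NIH/3T3 host cells with β-galactosidase reporter T. cruzi | input = 5,000 host fibroblasts per well | timing = ≥90 h infection period, 3 h prior cell attachment | read-out basis = percent inhibition of parasite-derived β-gal signal | detection = GalScreen β-gal luminescence, detergent lysis, 60 min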
GRIN3A LBD mod: modulators (binders) of human NR3A ligand-binding domain; NR3A LBD differential scanning fluorimetry, Tm shift; 0% = protein alone, 100% = glycine-bound protein; Tm shift relative to glycine control, % at 25 µM; actives 2.5% (n = 340,000); AID 1259313;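 active = melting temperature shift of at least 10% of the positive control shift, at one fixed dose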
The depositor's hits bear a star.

`CCN(CC)c1ccc(/C=N/N2C(=O)c3ccccc3C2=O)cc1` gave Beta apoptosis -5, PREPL inhibitor -1, CSC inhib -17, CHOP inhibitor 5, T cruzi inh 0 and GRIN3A LBD mod 3.
For Nn1c(SCC(=O)Nc2ccc(OC(F)F)cc2)nnc(Cc2ccccc2)c1=O the results were PREPL inhibitor 0, CSC inhib -11, T cruzi inh -6 and GRIN3A LBD mod -4.
CCOc1cc(/C=N/Nc2nc(N3CCCC3)nc(N3CCCC3)n2)ccc1O was read as Beta apoptosis 4, PREPL inhibitor 6, CSC inhib 10, CHOP inhibitor -5, T cruzi inh 6 and GRIN3A LBD mod 0.
Screening Cc1cc(NC(=O)Nc2ccccc2F)ccc1Br returned Beta apoptosis 4, PREPL inhibitor 4, CSC inhib 20, CHOP inhibitor 23, T cruzi inh 24 and GRIN3A LBD mod 26*.
Cc1ncsc1C(=O)Nc1nc2c(s1)CCCC2 was read as Beta apoptosis 18, PREPL inhibitor 13, CSC inhib 45, CHOP inhibitor 1, T cruzi inh -15 and GRIN3A LBD mod 1.
Screening Oc1ccc(Cl)cc1-c1cc(-c2ccccc2Cl)[nH]n1 returned Beta apoptosis 4, PREPL inhibitor 14, CSC inhib 44, CHOP inhibitor -27, T cruzi inh 9 and GRIN3A LBD mod 10.
`CSc1nc2c(c(=O)[nH]1)C(c1cccc(Br)c1)CC(=O)N2` (configuration not stated) gave Beta apoptosis 7, PREPL inhibitor 10, CSC inhib -5, CHOP inhibitor 1, T cruzi inh 5 and GRIN3A LBD mod -2.
Screening Cc1[nH]c2ccccc2c1C(=O)COC(=O)c1c(-c2c(F)cccc2Cl)noc1C returned Beta apoptosis 4, PREPL inhibitor -3, CSC inhib 28, CHOP inhibitor 49, T cruzi inh 39 and GRIN3A LBD mod 29*.
For CSc1nc(-c2ccccc2)nn1C(=O)c1ccccc1 the results were Beta apoptosis -3, PREPL inhibitor 14, CSC inhib 7, CHOP inhibitor 45, T cruzi inh 0 and GRIN3A LBD mod 6.
CCC(C)Sc1cc(-c2nc3ccccn3c2NC2CCCCC2)ccc1OC (configuration not stated) was read as Beta apoptosis 31, PREPL inhibitor 10, CSC inhib 126*, T cruzi inh 32 and GRIN3A LBD mod -27.
Screening CCCCC[C@@H]1C=C(C(=O)O)[C@H](c2ccc(Cl)c(Cl)c2)N1S(=O)(=O)c1ccc(C)cc1 returned Beta apoptosis -1, PREPL inhibitor 5, CSC inhib 98* and GRIN3A LBD mod -3.
For Cc1cnc(NC(=O)c2cc3c(C)nn(-c4ccccc4)c3s2)s1 the results were Beta apoptosis 13, PREPL inhibitor 7, CSC inhib 6, CHOP inhibitor 86*, T cruzi inh 8 and GRIN3A LBD mod -2.
`CCCC(=O)NC(c1ccc(C)cc1)c1ccc2cccnc2c1O` (configuration not stated) gave Beta apoptosis 112*, PREPL inhibitor 0, CSC inhib 110*, T cruzi inh 72* and GRIN3A LBD mod -1.
For COC(=O)N1C(=O)[C@](Cc2ccccc2)(c2ccccc2)N1C(=O)OC the results were Beta apoptosis 4, PREPL inhibitor -1, CSC inhib 9, T cruzi inh -12 and GRIN3A LBD mod 13*.
For CC1=C(C(=O)Nc2cccc(C)c2C)C(c2cccs2)NC(=S)N1 (configuration not stated) the results were Beta apoptosis -2, PREPL inhibitor -3, CSC inhib -11, CHOP inhibitor 11, T cruzi inh -7 and GRIN3A LBD mod -5.
CCCCCN1CC(=O)N2Cc3[nH]c4ccccc4c3C[C@H]2C1=O was read as Beta apoptosis 2, PREPL inhibitor 16, CSC inhib -13, T cruzi inh -5 and GRIN3A LBD mod -5.
`Cn1c(=O)c(C#N)c(-c2ccc(F)cc2)c2cc(C(=O)c3cc(Cl)cc(Cl)c3O)cnc21` gave Beta apoptosis 28, PREPL inhibitor -3, CSC inhib 124*, CHOP inhibitor 56, T cruzi inh -2 and GRIN3A LBD mod 12*.
Screening COc1cc(/C=C2\COC/C(=C\c3ccc(O)c(OC)c3)C2=O)ccc1O returned Beta apoptosis -12, PREPL inhibitor 10, CSC inhib 87*, CHOP inhibitor 41, T cruzi inh -26 and GRIN3A LBD mod 26*.
